Measured values from different studies.
Each line is one published result; the experiments were not run side by side.
Target: Serine/threonine-protein kinase MRCK alpha (CDC42BPA, Homo sapiens, UniProt Q5VT25)

For `O=C(Nc1c[nH]nc1C(=O)NC1CCNCC1)c1cc(F)cc(F)c1`, the remaining binding was 95% (binding; competition with immobilised ligand; 1 µM).
`C[C@H]1CCN(c2nccc(-c3cnn4ncccc34)n2)C1` gave a remaining binding of 98% (binding; 1 µM).
`O=C(c1ccc(Nc2ncc(Cl)c(-c3cc4ccccc4s3)n2)cc1)N1CCC(N2CCCC2)CC1` has a remaining binding of 14% (binding; competition with immobilised ligand; 1 µM).
`CNC(=O)[C@@H]1CC[C@@H](n2c(-c3ccc4cnccc4c3)nc3ccc(C(=O)NCc4cccc(C(N)=O)c4)cc32)C1` has a remaining binding of 100% (binding; competition with immobilised ligand; 1 µM).
`COc1ccnn2ncc(-c3ccnc(N(C)C)n3)c12` has a remaining binding of 100% (binding; 1 µM).
`C=CC(=O)N1CCC(C(=O)NCC(=O)N2CCN(c3nc(-c4cnc(N)nc4C(F)F)nc(N4CCOCC4)n3)CC2)CC1` gave a remaining binding of 100% (binding; competition with immobilised ligand; 1 µM).
`Cc1cc(-n2nc(Cc3cc(F)cc(C(F)(F)F)c3)nc2C)ccc1C(N)=O` has a remaining binding of 100% (cell-free assay; competition with immobilised ligand; 1 µM).
For `CN(C)c1nccc(-c2cnc3ncccn23)n1`, the remaining binding was 83% (binding; 1 µM).
For `COc1cc(-c2cn(C3CCc4c(F)cccc4N(CC(F)(F)F)C3=O)nn2)ccc1-n1cnc(C)c1` (stereo not shown), the remaining binding was 100% (cell-free assay; competition with immobilised ligand; 1 µM).
The remaining binding of `N[C@@H]1CCN(c2nccc(-c3cnn4ncccc34)n2)C1` is reported as 100% (binding; 1 µM).
`c1cncc(-c2cccc(Nc3nccc(NC4CCCCC4)n3)c2)c1` has a remaining binding of 100% (binding; competition with immobilised ligand; 10 µM).
For `O=C(NCCCN1CCOCC1)c1ccc(Nc2nccc(-c3cc4ccccc4s3)n2)cc1`, the remaining binding was 72% (binding; competition with immobilised ligand; 1 µM).
With `O=C(NCc1ncc(C(F)(F)F)cc1Cl)c1ccc2c(c1)C1(CCS(=O)(=O)CC1)[C@@H](C1CC1)N2S(=O)(=O)c1ccc(F)cc1` the remaining binding was 100% (cell-free assay; competition with immobilised ligand; 1 µM).
The remaining binding of `CN(C)c1nccc(-c2cnn3ncccc23)n1` is reported as 100% (binding; 1 µM).
For `O=C1CCc2cc(Nc3cc(OC4CCOCC4)c([N+](=O)[O-])cc3Cl)ccc2N1`, the remaining binding was 91% (cell-free assay; competition with immobilised ligand; 1 µM).
The remaining binding of `CN(CCCC(F)(F)F)c1nccc(-c2cnn3ncccc23)n1` is reported as 100% (binding; 1 µM).
`NS(=O)(=O)c1cc(NC(=O)Cc2ccccc2)ccc1Oc1cccc(Cl)c1` gave a remaining binding of 91% (cell-free assay; competition with immobilised ligand; 1 µM).
The remaining binding of `COc1cnc(Nc2cccc(S(N)(=O)=O)c2)nc1N1CCN(c2ccccc2)CC1` is reported as 97% (binding; competition with immobilised ligand; 1 µM).
With `Cc1noc([C@H]2C[C@@H](c3ccc(C(F)(F)F)cc3)CN(C(=O)N3CCS(=O)(=O)C3)C2)n1` the remaining binding was 100% (cell-free assay; competition with immobilised ligand; 1 µM).
`c1cnn2ncc(-c3ccnc(N4CCC45COC5)n3)c2c1` has a remaining binding of 100% (binding; 1 µM).
`O=C(NCCCN1CCOCC1)c1ccc(Nc2ncc(Cl)c(-c3ccc(Cl)s3)n2)cc1` gave a remaining binding of 100% (binding; competition with immobilised ligand; 1 µM).
For `CN1CCN(c2cnc3c(C4CCN(C(=O)c5ccc(OC(F)(F)F)cc5N)CC4)ncnc3c2)CC1`, the remaining binding was 100% (cell-free assay; competition with immobilised ligand; 1 µM).
